Calls of active or inactive are those of the source.
Legend:
[1] = target: T1, Probable carboxylesterase 12 (Arabidopsis thaliana) (UniProt Q9SMN0); assay: Binding affinity to CXE12 in Arabidopsis thaliana leaf extracts at 4 to 20 uM after 1 hr using SDS-PAGE followed by nanoLC-ESI-MS/MS analysis
T1 sequence (whole entry): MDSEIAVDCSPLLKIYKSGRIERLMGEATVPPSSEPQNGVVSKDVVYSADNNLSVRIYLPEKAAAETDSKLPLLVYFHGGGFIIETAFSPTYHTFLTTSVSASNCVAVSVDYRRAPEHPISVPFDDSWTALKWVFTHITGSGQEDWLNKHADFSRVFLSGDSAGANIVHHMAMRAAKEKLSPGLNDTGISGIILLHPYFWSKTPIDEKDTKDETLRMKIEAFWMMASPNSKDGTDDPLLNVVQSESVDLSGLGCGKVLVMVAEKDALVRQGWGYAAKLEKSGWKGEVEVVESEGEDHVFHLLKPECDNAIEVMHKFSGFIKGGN

Arabidopsis thaliana [2] = assay: Binding affinity to POPL in Arabidopsis thaliana leaf extracts at 4 to 20 uM after 1 hr using SDS-PAGE followed by nanoLC-ESI-MS/MS analysis
[3] = target: T2, Serine carboxypeptidase-like 48 (Arabidopsis thaliana) (UniProt Q56WF8); assay: Binding affinity to SCPL48 in Arabidopsis thaliana leaf extracts at 4 to 20 uM after 1 hr using SDS-PAGE followed by nanoLC-ESI-MS/MS analysis
T2 sequence (whole entry): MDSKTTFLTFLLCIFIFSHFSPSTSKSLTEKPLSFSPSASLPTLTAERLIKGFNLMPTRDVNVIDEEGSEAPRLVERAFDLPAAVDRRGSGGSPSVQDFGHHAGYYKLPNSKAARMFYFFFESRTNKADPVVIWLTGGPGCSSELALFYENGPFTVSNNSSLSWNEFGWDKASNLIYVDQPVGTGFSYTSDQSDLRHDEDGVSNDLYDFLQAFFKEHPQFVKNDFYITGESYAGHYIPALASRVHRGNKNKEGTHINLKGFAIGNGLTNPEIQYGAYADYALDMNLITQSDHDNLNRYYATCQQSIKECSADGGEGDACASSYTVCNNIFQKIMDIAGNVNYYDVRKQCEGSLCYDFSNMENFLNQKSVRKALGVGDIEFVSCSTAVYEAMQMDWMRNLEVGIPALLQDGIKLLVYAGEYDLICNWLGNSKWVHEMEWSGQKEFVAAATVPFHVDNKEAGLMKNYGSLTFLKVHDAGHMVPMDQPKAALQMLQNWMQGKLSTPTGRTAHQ

[4] = target: T3, Probable carboxylesterase 7 (Arabidopsis thaliana) (UniProt Q9ZQ91); assay: Binding affinity to CXE7 in Arabidopsis thaliana leaf extracts at 4 to 20 uM after 1 hr using SDS-PAGE followed by nanoLC-ESI-MS/MS analysis
T3 sequence (whole entry): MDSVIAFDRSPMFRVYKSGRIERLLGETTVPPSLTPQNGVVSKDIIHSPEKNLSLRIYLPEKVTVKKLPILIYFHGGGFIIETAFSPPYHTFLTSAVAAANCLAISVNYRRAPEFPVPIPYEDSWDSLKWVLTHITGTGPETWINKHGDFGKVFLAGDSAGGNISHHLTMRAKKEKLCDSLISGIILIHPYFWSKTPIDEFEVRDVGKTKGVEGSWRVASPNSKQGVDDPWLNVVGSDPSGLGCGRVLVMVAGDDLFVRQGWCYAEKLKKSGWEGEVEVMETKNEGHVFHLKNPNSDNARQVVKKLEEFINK

[5] = target: T1, Probable carboxylesterase 12 (Arabidopsis thaliana); assay: Binding affinity to Arabidopsis thaliana CXE12 overexpressed in agroin filtreated Nicotiana benthamiana leaf extracts pre-incubated with 100 uM paraoxon for 30 mins at 2 uM after 1 hr using SDS-PAGE followed by nanoLC-ESI-MS/MS analysis
Summary of the method: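 CXE12 cDNA in binary vector, Agrobacterium GV3101 pMP90, co-infiltrated with p19 silencing-suppressor strain into 4-week-old N. benthamiana leaves (p19 alone as control). Leaf extracts preincubated 30 min with 100 µM paraoxon or DMSO, then labeled 1 h with 2 µM probe. Reactions stopped in gel loading buffer, proteins resolved on gels, fluorescence scanning.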

[6] = target: T1, Probable carboxylesterase 12 (Arabidopsis thaliana); assay: Binding affinity to CXE12 in Arabidopsis thaliana leaf extracts pre-incubated with 100 uM paraoxon for 30 mins at 5 uM after 1 hr using SDS-PAGE followed by nanoLC-ESI-MS/MS analysis
Summary of the method: (§1)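 Extract from 2 g frozen leaves of 4-week-old A. thaliana Col-0, ground, taken up in water, cleared 5 min at 16,000×g. Labeled with 5 µM probe, biotinylated targets pulled down on avidin beads, run on 1D SDS–PAGE and fluorescence-scanned. Bands excised, digested in-gel, and analysed by nanoLC-ESI-MS/MS on LTQ Velos (C18, 5–40% acetonitrile over 90 min, 300 nL/min, positive mode, m/z 400–1600).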

Arabidopsis thaliana [7] = assay: Binding affinity to POPL in Arabidopsis thaliana leaf extracts pre-incubated with 100 uM paraoxon for 30 mins at 5 uM after 1 hr using SDS-PAGE followed by nanoLC-ESI-MS/MS analysis; summary of the method: as §1
[8] = target: T2, Serine carboxypeptidase-like 48 (Arabidopsis thaliana); assay: Binding affinity to SCPL48 in Arabidopsis thaliana leaf extracts pre-incubated with 100 uM paraoxon for 30 mins at 5 uM after 1 hr using SDS-PAGE followed by nanoLC-ESI-MS/MS analysis; summary of the method: as §1
[9] = target: T3, Probable carboxylesterase 7 (Arabidopsis thaliana); assay: Binding affinity to CXE7 in Arabidopsis thaliana leaf extracts pre-incubated with 100 uM paraoxon for 30 mins at 5 uM after 1 hr using SDS-PAGE followed by nanoLC-ESI-MS/MS analysis; summary of the method: as §1

Measured: Activity

C#CCNC(=O)OCCOCCOCCOCCP(=O)(OCC)Oc1ccc([N+](=O)[O-])cc1 (centres undefined)
active: [1] | Arabidopsis thaliana [2] | [3] | [4]

CCOP(=O)(CCOCCOCCOCCOC(=O)NCc1cn(CCCCCNC(=O)CCC(=O)N[C@@H](CCCCNC(=O)CCCCC[C@@H]2SC[C@@H]3NC(=O)N[C@@H]32)C(=O)NCCCCCNC(=O)c2ccc(-c3c4ccc(=[N+](C)C)cc-4oc4cc(N(C)C)ccc34)c(C(=O)[O-])c2)nn1)Oc1ccc([N+](=O)[O-])cc1 (some centres undefined)
active: [5] | [6] | Arabidopsis thaliana [7] | [8] | [9]
